Experimental data as given in ChEMBL document CHEMBL2439981, “Design, synthesis, and biological evaluation of bone-targeted proteasome inhibitors for multiple myeloma” (Bioorg Med Chem Lett, 2013).

Experiments:
Assay type in all cases: functional, cell-based
[1] = system: RPMI-8226; assay: Cytotoxicity against human RPMI8226 cells after 48 to 72 hrs by SRB assay
Outline: (§1)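 Cells seeded in triplicate at 3,000 per well in RPMI with 10% fetal bovine serum; drugs added after 24 h at six or more concentrations (1–18 nM in the dose-response figure). Exposure 72 h per methods and figure legend, 48 h per table footnote. Sulforhodamine B colorimetric read-out. IC50 from growth-inhibition curve, mean ±SD of at least 3 independent experiments.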

[2] = (§2) Cytotoxicity against mouse 5TGM1 cells after 48 to 72 hrs by SRB assay; outline: as §1
[3] = system: 5TGM1; assay: as §2; outline: as §1

For `CC(C)C[C@H](NC(=O)[C@H](Cc1ccc(OCCCC(=O)NCCCC(O)(P(=O)(O)O)P(=O)(O)O)cc1)NC(=O)c1cnccn1)B(O)O`, the IC50 [1] was 11.5 nM, the inhibition [1] was “Dose-dependent effect” and the IC50 [2] was 9.39 nM. For the same compound, the inhibition [3] was “Dose-dependent effect”.

With `CC(C)C[C@H](NC(=O)[C@H](CC(C)C)NC(=O)[C@H](CC(C)C)NC(=O)OCc1ccc(C(=O)NCCCC(O)(P(=O)(O)O)P(=O)(O)O)cc1)B(O)O` the IC50 [1] was 12.5 nM, the inhibition [1] was “Dose-dependent effect” and the IC50 [2] was 4.89 nM. For the same compound, the inhibition [3] was “Dose-dependent effect”.

With `CC(C)C[C@H](NC(=O)[C@H](Cc1ccccc1)NC(=O)c1cnccn1)B(O)O` [BORTEZOMIB] the IC50 [1] was 9.5 nM, the inhibition [1] was “Dose-dependent effect” and the IC50 [2] was 6.78 nM. For the same compound, the inhibition [3] was “Dose-dependent effect”.

In the case of `CC(C)C[C@H](NC(=O)[C@H](CC(C)C)NC(=O)[C@H](CC(C)C)NC(=O)OCc1ccccc1)B(O)O`, the IC50 [1] is reported as 13.8 nM, the inhibition [1] is reported as “Dose-dependent effect” and the IC50 [2] is reported as 9.18 nM. For the same compound, the inhibition [3] was “Dose-dependent effect”.

With `CC(C)C[C@H](NC(=O)[C@H](Cc1ccccc1)NC(=O)c1cnc(C(=O)NCCCC(O)(P(=O)(O)O)P(=O)(O)O)cn1)B(O)O` the IC50 [1] was 10.2 nM, the inhibition [1] was “Dose-dependent effect” and the IC50 [2] was 7.59 nM. The inhibition [3] was “Dose-dependent effect”.
